Converted amounts (≈) assume the structure as drawn. Peptide text beside a SMILES is read from it.
Legend:
[1] = test system: Priestia megaterium; assay: Antibacterial activity against Bacillus megaterium ATCC 19213 after overnight incubation by microplate dilution method; type: functional
Procedure, shortened: (§1)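 MIC read by microplate broth dilution with an inoculum of 10^6 organisms per ml of medium. Each peptide was tested 7–10 times.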

[2] = test system: Staphylococcus aureus; assay: Antibacterial activity against Staphylococcus aureus NBRC 12732 after overnight incubation by microplate dilution method; type: functional; procedure, shortened: as §1
[3] = test system: Bacillus subtilis; assay: Antibacterial activity against Bacillus subtilis NBRC 3513 after overnight incubation by microplate dilution method; type: functional; procedure, shortened: as §1
[4] = test system: Escherichia coli; assay: Antibacterial activity against Escherichia coli NBRC 12734 after overnight incubation by microplate dilution method; type: functional; procedure, shortened: as §1
[5] = test system: Pseudomonas aeruginosa; assay: Antibacterial activity against Pseudomonas aeruginosa NBRC 3080 after overnight incubation by microplate dilution method; type: functional; procedure, shortened: as §1
[6] = test system: Staphylococcus epidermidis; assay: Antibacterial activity against Staphylococcus epidermidis NBRC 12933 after overnight incubation by microplate dilution method; type: functional; procedure, shortened: as §1
[7] = Hemolytic activity against sheep RBC at 20 to 100 uM after 30 mins by spectrophotometry; type: ADME, cell-based, Ovis aries; details: erythrocyte, 0.5 h
Procedure, shortened: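 Sheep erythrocytes were exposed to a range of peptide concentrations to build hemolysis (%) dose–response curves. The experiment was run three times per peptide.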

Row | MIC [1] [mg/L] | MIC [2] [mg/L] | MIC [3] [mg/L] | MIC [4] [mg/L] | MIC [5] [mg/L] | MIC [6] [mg/L] | Compound | Activity [7]
1 | 6.25 (≈ 5.4 µM) | 12.5 (≈ 10.8 µM) | 6.25 (≈ 5.4 µM) | 25 (≈ 21.6 µM) | 50 (≈ 43.2 µM) | 6.25 (≈ 5.4 µM) | CC(C)C[C@@H]1NC(=O)[C@H](CCCN)NC(=O)[C@H](C(C)C)NC(=O)[C@@H]2C[C@H](N)CN2C(=O)[C@@H](Cc2ccccc2)NC(=O)[C@H](CC(C)C)NC(=O)[C@H](CCCN)NC(=O)[C@H](C(C)C)NC(=O)[C@@H]2CCCN2C(=O)[C@@H](Cc2ccccc2)NC1=O | Toxic
2 | 6.25 (≈ 4.87 µM) | 6.25 (≈ 4.87 µM) | 12.5 (≈ 9.75 µM) | 50 (≈ 39 µM) | 50 (≈ 39 µM) | 6.25 (≈ 4.87 µM) | CCCCCCCC(=O)N[C@H]1C[C@H]2C(=O)N[C@@H](C(C)C)C(=O)N[C@@H](CCCN)C(=O)N[C@@H](CC(C)C)C(=O)N[C@H](Cc3ccccc3)C(=O)N3CCC[C@H]3C(=O)N[C@@H](C(C)C)C(=O)N[C@@H](CCCN)C(=O)N[C@@H](CC(C)C)C(=O)N[C@H](Cc3ccccc3)C(=O)N2C1 | Toxic
3 | 6.25 (≈ 5.4 µM) | 12.5 (≈ 10.8 µM) | 6.25 (≈ 5.4 µM) | 25 (≈ 21.6 µM) | 50 (≈ 43.2 µM) | 6.25 (≈ 5.4 µM) | CC(C)C[C@@H]1NC(=O)[C@H](CCCN)NC(=O)[C@H](C(C)C)NC(=O)[C@@H]2C[C@@H](N)CN2C(=O)[C@@H](Cc2ccccc2)NC(=O)[C@H](CC(C)C)NC(=O)[C@H](CCCN)NC(=O)[C@H](C(C)C)NC(=O)[C@@H]2CCCN2C(=O)[C@@H](Cc2ccccc2)NC1=O | Toxic
4 | 3.13 (≈ 2.74 µM) | 3.13 (≈ 2.74 µM) | 3.13 (≈ 2.74 µM) | 25 (≈ 21.9 µM) | 25 (≈ 21.9 µM) | 3.13 (≈ 2.74 µM) | CC(C)C[C@@H]1NC(=O)[C@H](CCCN)NC(=O)[C@H](C(C)C)NC(=O)[C@@H]2CCCN2C(=O)[C@@H](Cc2ccccc2)NC(=O)[C@H](CC(C)C)NC(=O)[C@H](CCCN)NC(=O)[C@H](C(C)C)NC(=O)[C@@H]2CCCN2C(=O)[C@@H](Cc2ccccc2)NC1=O [GRAMICIDIN S] (HELM PEPTIDE1{L.[dF].P.V.[Orn].L.[dF].P.V.[Orn]}$PEPTIDE1,PEPTIDE1,1:R1-10:R2$$$V2.0) | 
